Laboratory results taken from ChEMBL document CHEMBL1132279, “Axially chiral 1,7-naphthyridine-6-carboxamide derivatives as orally active tachykinin NK(1) receptor antagonists: synthesis, antagonistic activity, and effects on bladder functions” (J Med Chem, 1999).
“And” between values parts separate entries of the source, which are not always exact repeats. Equal entries are not always repeated.

Tests used:
Cavia porcellus [1] = experiment: Shut down time of distension induced rhythmic bladder contractions in urethane anesthetized guinea pigs after a intravenous dose of 0.3 mg/kg of the compound; type: functional
How it was run: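 Urethane-anesthetized guinea pigs; saline (39 °C) infused stepwise (0.2 mL) into the bladder via a dome needle until rhythmic isovolumetric contractions appeared. Compound in DMSO (0.05 mL/100 g) given iv at 0.3 mg/kg. Shutdown time (interval between contractions, 30 min cutoff) reported as mean ± SE, compared with the vehicle group mean by Dunnett's test.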

Cavia porcellus [2] = experiment: In vivo inhibition of capsaicin-induced plasma extravasation in the trachea of guinea pigs after peroral administration; type: functional; details: po, read-out: ID50 (the source's name)
How it was run: (§1)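 Male Hartley guinea pigs (n = 5–8) under pentobarbital 35 mg/kg ip. Compound given iv 5 min, or orally 60 min, before iv capsaicin (150 µg/kg) plus Evans blue (20 mg/kg) in ethanol-saline 3:7. After 10 min, animals were perfused with saline and the trachea weighed.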

Cavia porcellus [3] = experiment: Effective dose that increased the bladder volume threshold of urethane anesthetized guinea pigs by 30%; type: functional
How it was run: (§2)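 Urethane-anesthetized guinea pigs; bladder volume threshold read before dosing (mean of last two stable trials as control) and again 10 min after iv injection. Compound in 80% DMSO, 0.1 mL/100 g body weight. Effect given as % rise in volume threshold over predrug value; ED30 is the dose raising threshold by 30%, with 6–12 animals per dose and 95% confidence limits.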

Cavia porcellus [4] = experiment: Inhibition of capsaicin-induced plasma extravasation in guinea pig trachea by peroral administration; type: functional; details: po, read-out: ID50 (the source's name); how it was run: as §1
Substance-P receptor = Substance-P receptor (Homo sapiens, UniProt P25103); experiment: Tachykinin receptor 1 antagonistic activity as ability to inhibit [125I]BH-SP binding in human IM-9 cells (lymphoblast cells); type: cell-based
Chain of Substance-P receptor (P25103 whole entry): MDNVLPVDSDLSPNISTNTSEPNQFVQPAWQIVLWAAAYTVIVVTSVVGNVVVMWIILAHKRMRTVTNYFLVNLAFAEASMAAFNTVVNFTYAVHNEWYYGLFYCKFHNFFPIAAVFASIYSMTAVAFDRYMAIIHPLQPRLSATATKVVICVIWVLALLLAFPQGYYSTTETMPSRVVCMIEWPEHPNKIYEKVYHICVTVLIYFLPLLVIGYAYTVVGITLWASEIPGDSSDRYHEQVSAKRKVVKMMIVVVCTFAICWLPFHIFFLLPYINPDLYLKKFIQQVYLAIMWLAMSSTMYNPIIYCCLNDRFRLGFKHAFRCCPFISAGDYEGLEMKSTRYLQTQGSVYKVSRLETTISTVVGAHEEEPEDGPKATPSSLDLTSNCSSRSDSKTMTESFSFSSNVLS

Cavia porcellus [5] = experiment: In vivo inhibition of capsaicin-induced plasma extravasation in the trachea of guinea pigs after intravenous administration; type: functional; how it was run: as §1
Cavia porcellus [6] = experiment: Increased bladder volume threshold in urethane anesthetized guinea pigs by 30%; type: functional; how it was run: as §2

Structure (SMILES)	Shutdown time (Cavia porcellus [1])	ED50 (Cavia porcellus [2])	ED30 (Cavia porcellus [3])	IC50 (Substance-P receptor)	also measured
Cc1ccc(-c2c3n(c(=O)c4ncccc24)C[C@@H](C)CN(Cc2cc(C(F)(F)F)cc(C(F)(F)F)c2)C3=O)cc1	17.9 min	0.033 mg/kg	0.16 mg/kg	–	–
Cc1ccc(-c2c3n(c(=O)c4ncccc24)CCCN(Cc2cc(C(F)(F)F)cc(C(F)(F)F)c2)C3=O)cc1	10.1 min	–	0.37 mg/kg	0.85 nM	ED50 (Cavia porcellus [4]): 0.073 mg/kg
Cc1ccc(-c2c3n(c(=O)c4ncccc24)C[C@H](C)CN(Cc2cc(C(F)(F)F)cc(C(F)(F)F)c2)C3=O)cc1	5.9 min	–	–	9.5 nM	–
Cc1ccc(-c2c3n(c(=O)c4ncccc24)CCCCCN(Cc2cc(C(F)(F)F)cc(C(F)(F)F)c2)C3=O)cc1	17.1 min	0.04 mg/kg	0.086 mg/kg	1.8 nM	–
Cc1ccc(-c2c3n(c(=O)c4ncccc24)CCN(Cc2cc(C(F)(F)F)cc(C(F)(F)F)c2)C3=O)cc1	–	–	–	2.3 nM	–
Cc1ccc(-c2c3n(c(=O)c4ncccc24)CC[C@@H](C)CN(Cc2cc(C(F)(F)F)cc(C(F)(F)F)c2)C3=O)cc1 (stereo in doubt; (aR,9R)-8b)	21.8 min	0.033 mg/kg	0.051 mg/kg	–	ID50 (Cavia porcellus [5]): 0.0043 mg/kg
Cc1ccc(-c2c3n(c(=O)c4ncccc24)CC[C@@H](C)CN(Cc2cc(C(F)(F)F)cc(C(F)(F)F)c2)C3=O)cc1 (stereo in doubt; (aS,9R)-8b)	–	–	–	–	ID50 (Cavia porcellus [5]): 0.026 mg/kg
Cc1ccc(-c2c3n(c(=O)c4ncccc24)CC[C@H](C)CN(Cc2cc(C(F)(F)F)cc(C(F)(F)F)c2)C3=O)cc1 (stereo in doubt; (aS,9S)-8b) [7-(3,5-BIS-TRIFLUOROMETHYL-BENZYL)-9-METHYL-5-P-TOLYL-8,9,10,11-TETRAHYDRO-7H-1,7,11A-TRIAZA-CYCLOOCTA[B]NAPHTHALENE-6,12-DIONE (ATROPISOMERIC MIX)]	6.7 min	–	–	–	ED50 (Cavia porcellus [5]; Cavia porcellus, Plasma, iv, read-out: ID50 (the source's name)): > 0.3 mg/kg
Cc1ccc(-c2c3n(c(=O)c4ncccc24)CCCCN(Cc2cc(C(F)(F)F)cc(C(F)(F)F)c2)C3=O)cc1 [7-(3,5-BIS-TRIFLUOROMETHYL-BENZYL)-5-P-TOLYL-8,9,10,11-TETRAHYDRO-7H-1,7,11A-TRIAZA-CYCLOOCTA[B]NAPHTHALENE-6,12-DIONE (ATROPISOMERIC MIX)]	–	0.019 mg/kg	0.066 mg/kg	–	Shutdown time (Cavia porcellus [1]; 0.3 mg/kg): 7.4 min and 19.2 min and 15.7 min
Cc1ccc(-c2c(C(=O)N(C)Cc3cc(C(F)(F)F)cc(C(F)(F)F)c3)n(C)c(=O)c3ncccc23)cc1 [7-METHYL-8-OXO-5-P-TOLYL-7,8-DIHYDRO-[1,7]NAPHTHYRIDINE-6-CARBOXYLIC ACID (3,5-BIS-TRIFLUOROMETHYL-BENZYL)-METHYL-AMIDE (STRUCTURAL MIX)]	–	0.11 mg/kg	–	–	Shutdown time (Cavia porcellus [1]; 0.3 mg/kg): 12.9 min [middle of 4 runs]; ED30 (Cavia porcellus [6]): 0.1 mg/kg
